ChEMBL document CHEMBL4627281, “A small molecule inhibitor of PCSK9 that antagonizes LDL receptor binding via interaction with a cryptic PCSK9 binding groove” (Bioorg Med Chem, 2020)

target: PCSK9/LDLR (Homo sapiens, UniProt Q8NBP7); test: Inhibition of recombinant human His-tagged PCSK9 interaction with recombinant LDLR AB domain (unknown origin) measured after 3 hrs by horseradish peroxidase-coupled TMB substrate based spectrophotometry; type: protein assay; settings: not given
In short: (§1)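 ELISA plates pre-coated with LDLR-EGF-AB domain. Compounds serially diluted from 10 mM DMSO stocks in reaction buffer, with 7 ng His-tagged human PCSK9 added, 3 h at room temperature with shaking. Binding detected with biotinylated anti-His antibody (1 h), then HRP-streptavidin (20 min), then substrate (15 min); absorbance read at 450/540 nm. IC50 taken from the % inhibition curve.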

Row | IC50 [µM] | SMILES
1 | 10.7 | Cc1cc(-c2cc(NC(=O)c3ccc(C)c(Nc4nccc(-c5ccc(F)cc5)n4)c3)cc(N3CCN(C)CC3)c2)on1
2 | 0.078 | Cc1cn(-c2cc(NC(=O)c3ccc(C)c(Oc4cccc5ccncc45)c3)cc(N3CCN(C)CC3)c2)cn1
3 | 3.29 | Cc1ccc(C(=O)Nc2cccc(N3CCN(C)CC3)c2)cc1Nc1nccc(-c2ccc(F)cc2)n1
4 | 40.1 | Cc1cn(-c2cc(NC(=O)c3ccc(C)c(Nc4nccc(-c5ccc(F)cc5)n4)c3)cc(N3CCOCC3)c2)cn1
5 | 0.428 | Cc1cn(-c2cc(CN3CCC[C@H](N)C3)cc(NC(=O)c3ccc(C)c(Nc4nccc(-c5ccc(F)cc5)n4)c3)c2)cn1

target: Mast/stem cell growth factor receptor Kit (Homo sapiens, UniProt P10721); test: Inhibition of recombinant human N-terminal GST-tagged c-Kit (544 to end residues) expressed in baculovirus infected Sf21 insect cells using FAM-labelled P22 peptide as substrate preincubated for 10 mins followed by substrate addition and measured after 1 hr in presence of ATP by fluorescence assay; settings: not given
Sequence (P10721 whole entry): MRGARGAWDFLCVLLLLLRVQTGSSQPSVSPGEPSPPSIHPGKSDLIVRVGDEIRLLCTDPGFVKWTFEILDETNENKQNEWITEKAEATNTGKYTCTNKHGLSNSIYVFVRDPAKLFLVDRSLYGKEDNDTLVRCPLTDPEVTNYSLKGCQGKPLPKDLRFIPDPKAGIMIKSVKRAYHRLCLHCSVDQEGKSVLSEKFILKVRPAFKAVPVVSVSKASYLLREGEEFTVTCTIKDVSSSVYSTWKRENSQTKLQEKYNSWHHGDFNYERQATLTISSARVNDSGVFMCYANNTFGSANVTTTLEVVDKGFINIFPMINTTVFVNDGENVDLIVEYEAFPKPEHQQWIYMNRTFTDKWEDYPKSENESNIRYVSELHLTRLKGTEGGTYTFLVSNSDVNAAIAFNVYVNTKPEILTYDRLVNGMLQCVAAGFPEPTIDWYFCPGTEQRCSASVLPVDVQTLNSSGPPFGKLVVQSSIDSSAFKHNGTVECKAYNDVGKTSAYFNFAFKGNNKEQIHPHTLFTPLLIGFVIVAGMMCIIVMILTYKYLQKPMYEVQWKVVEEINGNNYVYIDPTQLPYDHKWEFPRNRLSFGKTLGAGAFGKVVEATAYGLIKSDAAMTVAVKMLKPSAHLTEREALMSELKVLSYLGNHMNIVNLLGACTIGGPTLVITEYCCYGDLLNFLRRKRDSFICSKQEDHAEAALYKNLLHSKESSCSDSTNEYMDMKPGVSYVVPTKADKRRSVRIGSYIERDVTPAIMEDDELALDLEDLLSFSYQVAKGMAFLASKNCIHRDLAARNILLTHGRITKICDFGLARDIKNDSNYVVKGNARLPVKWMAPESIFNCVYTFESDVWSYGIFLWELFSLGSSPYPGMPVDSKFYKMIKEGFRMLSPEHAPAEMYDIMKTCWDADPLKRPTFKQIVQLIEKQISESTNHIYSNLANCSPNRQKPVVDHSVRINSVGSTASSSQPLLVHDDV

Row | IC50 [µM] | SMILES
6 | 3.1 | Cc1cc(-c2cc(NC(=O)c3ccc(C)c(Nc4nccc(-c5ccc(F)cc5)n4)c3)cc(N3CCN(C)CC3)c2)on1
7 | 0.227 | Cc1cn(-c2cc(NC(=O)c3ccc(C)c(Oc4cccc5ccncc45)c3)cc(N3CCN(C)CC3)c2)cn1
8 | 0.093 | Cc1ccc(C(=O)Nc2cccc(N3CCN(C)CC3)c2)cc1Nc1nccc(-c2ccc(F)cc2)n1
9 | 0.79 | Cc1cn(-c2cc(NC(=O)c3ccc(C)c(Nc4nccc(-c5ccc(F)cc5)n4)c3)cc(N3CCOCC3)c2)cn1
10 | 1.96 | Cc1cn(-c2cc(CN3CCC[C@H](N)C3)cc(NC(=O)c3ccc(C)c(Nc4nccc(-c5ccc(F)cc5)n4)c3)c2)cn1

target: Tyrosine-protein kinase ABL1 (Homo sapiens, UniProt P00519); test: (§2) Inhibition of recombinant human N-terminal His-tagged Abl (2 to 1130 residues) expressed in baculovirus expression system using FAM-labelled P2 peptide as substrate preincubated for 10 mins followed by substrate addition and measured after 1 hr in presence of ATP by fluorescence assay; settings: not given
Sequence (P00519 whole entry, the tested form may be a part): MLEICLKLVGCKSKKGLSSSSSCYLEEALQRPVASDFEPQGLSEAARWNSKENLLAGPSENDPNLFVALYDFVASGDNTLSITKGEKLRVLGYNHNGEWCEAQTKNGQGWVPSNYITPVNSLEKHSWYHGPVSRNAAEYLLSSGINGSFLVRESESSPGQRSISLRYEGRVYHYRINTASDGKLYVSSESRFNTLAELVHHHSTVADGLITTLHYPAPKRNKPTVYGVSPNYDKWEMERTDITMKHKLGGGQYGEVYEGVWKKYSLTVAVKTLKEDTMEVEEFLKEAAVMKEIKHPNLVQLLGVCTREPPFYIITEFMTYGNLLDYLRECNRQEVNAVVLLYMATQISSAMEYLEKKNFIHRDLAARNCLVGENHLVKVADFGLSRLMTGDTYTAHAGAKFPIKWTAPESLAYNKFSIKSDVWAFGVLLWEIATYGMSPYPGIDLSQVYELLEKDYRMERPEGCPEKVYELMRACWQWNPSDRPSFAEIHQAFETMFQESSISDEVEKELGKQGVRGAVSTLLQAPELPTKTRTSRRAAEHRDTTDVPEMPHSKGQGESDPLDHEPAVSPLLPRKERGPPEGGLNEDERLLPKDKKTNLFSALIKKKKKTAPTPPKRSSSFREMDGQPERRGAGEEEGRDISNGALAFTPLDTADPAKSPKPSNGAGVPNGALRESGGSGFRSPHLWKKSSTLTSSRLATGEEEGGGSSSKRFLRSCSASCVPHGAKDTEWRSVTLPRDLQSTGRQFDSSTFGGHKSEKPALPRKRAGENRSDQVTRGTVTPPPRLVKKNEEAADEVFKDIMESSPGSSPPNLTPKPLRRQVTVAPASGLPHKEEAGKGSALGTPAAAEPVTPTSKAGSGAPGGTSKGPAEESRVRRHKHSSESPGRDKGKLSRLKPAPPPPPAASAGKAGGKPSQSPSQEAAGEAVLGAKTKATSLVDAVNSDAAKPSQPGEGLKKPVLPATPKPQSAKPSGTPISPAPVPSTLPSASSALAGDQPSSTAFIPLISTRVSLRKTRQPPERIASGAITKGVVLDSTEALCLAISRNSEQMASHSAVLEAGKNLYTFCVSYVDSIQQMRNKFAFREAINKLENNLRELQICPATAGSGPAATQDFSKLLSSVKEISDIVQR

Row | IC50 [µM] | SMILES
11 | > 10 | Cc1cc(-c2cc(NC(=O)c3ccc(C)c(Nc4nccc(-c5ccc(F)cc5)n4)c3)cc(N3CCN(C)CC3)c2)on1
12 | > 10 | Cc1cn(-c2cc(NC(=O)c3ccc(C)c(Oc4cccc5ccncc45)c3)cc(N3CCN(C)CC3)c2)cn1
13 | > 10 | Cc1ccc(C(=O)Nc2cccc(N3CCN(C)CC3)c2)cc1Nc1nccc(-c2ccc(F)cc2)n1
14 | > 10 | Cc1cn(-c2cc(NC(=O)c3ccc(C)c(Nc4nccc(-c5ccc(F)cc5)n4)c3)cc(N3CCOCC3)c2)cn1
15 | > 10 | Cc1cn(-c2cc(CN3CCC[C@H](N)C3)cc(NC(=O)c3ccc(C)c(Nc4nccc(-c5ccc(F)cc5)n4)c3)c2)cn1

target: Platelet-derived growth factor receptor beta (Homo sapiens, UniProt P09619); test: as §2, with “GST-tagged PDGFRbeta cytoplasmic domain (557” for “His-tagged Abl (2”, “1106” for “1130”, “P22” for “P2”; settings: not given
Sequence (P09619 whole entry, the tested form may be a part): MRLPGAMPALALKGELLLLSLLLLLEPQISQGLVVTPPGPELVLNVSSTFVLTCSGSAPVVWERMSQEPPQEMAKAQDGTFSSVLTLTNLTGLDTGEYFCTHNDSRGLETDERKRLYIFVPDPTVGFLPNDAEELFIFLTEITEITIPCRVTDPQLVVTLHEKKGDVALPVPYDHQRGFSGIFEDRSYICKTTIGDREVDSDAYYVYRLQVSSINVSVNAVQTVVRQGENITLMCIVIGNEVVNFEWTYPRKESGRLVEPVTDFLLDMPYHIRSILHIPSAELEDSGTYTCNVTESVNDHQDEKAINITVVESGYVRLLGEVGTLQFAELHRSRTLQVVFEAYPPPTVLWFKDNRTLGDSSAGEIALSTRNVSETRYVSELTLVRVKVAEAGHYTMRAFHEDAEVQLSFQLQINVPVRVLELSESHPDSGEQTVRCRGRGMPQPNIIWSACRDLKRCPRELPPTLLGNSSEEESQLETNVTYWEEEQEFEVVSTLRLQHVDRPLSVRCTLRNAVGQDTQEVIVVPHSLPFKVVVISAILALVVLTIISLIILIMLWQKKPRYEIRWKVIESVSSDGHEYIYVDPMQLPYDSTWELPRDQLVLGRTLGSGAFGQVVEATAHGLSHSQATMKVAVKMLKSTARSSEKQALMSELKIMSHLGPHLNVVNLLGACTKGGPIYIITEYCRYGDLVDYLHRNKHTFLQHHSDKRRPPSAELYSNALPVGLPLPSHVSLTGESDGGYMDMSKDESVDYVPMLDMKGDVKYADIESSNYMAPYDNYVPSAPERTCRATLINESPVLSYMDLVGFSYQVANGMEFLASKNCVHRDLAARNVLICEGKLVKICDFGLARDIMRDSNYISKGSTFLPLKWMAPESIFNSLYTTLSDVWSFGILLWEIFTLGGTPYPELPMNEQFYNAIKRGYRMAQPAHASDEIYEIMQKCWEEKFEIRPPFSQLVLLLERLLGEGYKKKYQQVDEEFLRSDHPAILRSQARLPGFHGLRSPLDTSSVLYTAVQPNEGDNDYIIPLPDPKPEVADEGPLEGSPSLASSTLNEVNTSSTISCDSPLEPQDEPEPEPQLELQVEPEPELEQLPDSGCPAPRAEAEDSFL

Row | IC50 [µM] | SMILES
16 | 5.52 | Cc1cc(-c2cc(NC(=O)c3ccc(C)c(Nc4nccc(-c5ccc(F)cc5)n4)c3)cc(N3CCN(C)CC3)c2)on1
17 | 3.29 | Cc1cn(-c2cc(NC(=O)c3ccc(C)c(Oc4cccc5ccncc45)c3)cc(N3CCN(C)CC3)c2)cn1
18 | > 10 | Cc1ccc(C(=O)Nc2cccc(N3CCN(C)CC3)c2)cc1Nc1nccc(-c2ccc(F)cc2)n1
19 | > 10 | Cc1cn(-c2cc(NC(=O)c3ccc(C)c(Nc4nccc(-c5ccc(F)cc5)n4)c3)cc(N3CCOCC3)c2)cn1
20 | 2.04 | Cc1cn(-c2cc(CN3CCC[C@H](N)C3)cc(NC(=O)c3ccc(C)c(Nc4nccc(-c5ccc(F)cc5)n4)c3)c2)cn1

target: Proto-oncogene tyrosine-protein kinase Src (Homo sapiens, UniProt P12931); test: Inhibition of recombinant human full-length N-terminal GST-tagged SRC (1 to 536 residues) expressed in baculovirus expression system using FAM-labelled P4 peptide as substrate preincubated for 10 mins followed by substrate addition and measured after 1 hr in presence of ATP by fluorescence assay; settings: not given
Sequence (P12931 2-536 limits assumed): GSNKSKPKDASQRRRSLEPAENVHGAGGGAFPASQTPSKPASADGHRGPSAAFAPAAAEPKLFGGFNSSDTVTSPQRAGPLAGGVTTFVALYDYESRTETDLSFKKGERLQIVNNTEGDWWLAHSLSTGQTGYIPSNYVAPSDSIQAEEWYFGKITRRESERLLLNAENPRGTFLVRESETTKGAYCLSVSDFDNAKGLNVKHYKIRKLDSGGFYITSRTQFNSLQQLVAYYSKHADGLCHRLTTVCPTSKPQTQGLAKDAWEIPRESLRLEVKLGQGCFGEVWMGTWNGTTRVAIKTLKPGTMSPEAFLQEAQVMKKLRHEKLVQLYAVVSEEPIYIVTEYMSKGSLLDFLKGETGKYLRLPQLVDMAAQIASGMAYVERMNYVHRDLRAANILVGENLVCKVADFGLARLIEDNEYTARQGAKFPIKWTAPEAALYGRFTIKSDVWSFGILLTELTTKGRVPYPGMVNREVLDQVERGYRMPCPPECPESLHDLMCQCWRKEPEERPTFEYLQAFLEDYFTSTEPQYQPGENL

Row | IC50 [µM] | SMILES
21 | > 10 | Cc1cc(-c2cc(NC(=O)c3ccc(C)c(Nc4nccc(-c5ccc(F)cc5)n4)c3)cc(N3CCN(C)CC3)c2)on1
22 | 2.61 to 2.62 | Cc1cn(-c2cc(NC(=O)c3ccc(C)c(Oc4cccc5ccncc45)c3)cc(N3CCN(C)CC3)c2)cn1
23 | > 10 | Cc1ccc(C(=O)Nc2cccc(N3CCN(C)CC3)c2)cc1Nc1nccc(-c2ccc(F)cc2)n1
24 | > 10 | Cc1cn(-c2cc(NC(=O)c3ccc(C)c(Nc4nccc(-c5ccc(F)cc5)n4)c3)cc(N3CCOCC3)c2)cn1
25 | > 10 | Cc1cn(-c2cc(CN3CCC[C@H](N)C3)cc(NC(=O)c3ccc(C)c(Nc4nccc(-c5ccc(F)cc5)n4)c3)c2)cn1

tested on: not listed separately; test: Clearance in CD1 mouse at 0.4 mg/kg, iv administered as cassette dose measured upto 24 hrs by LC-MS/MS analysis; type: ADME, organism-based; settings: in vivo
In short: (§3)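 Male CD1 mice (second cassette 28–29 g, 7–8 weeks) given one IV 5-in-1 cassette at 0.4 mg/kg per compound in 5% DMAC/5% Solutol HS15/90% saline. Blood (~20 µL) into K2EDTA from the facial vein at 0.083–24 h, terminal bleed by cardiac puncture under isoflurane. Blood diluted with deionised water, stored at −80 °C, analysed by positive-ESI mass spectrometry.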

Row | clearance [mL/min/kg] | SMILES
26 | 50.8 | Cc1cn(-c2cc(NC(=O)c3ccc(C)c(Oc4cccc5ccncc45)c3)cc(N3CCN(C)CC3)c2)cn1
27 | 23.5 | Cc1cn(-c2cc(CN3CCC[C@H](N)C3)cc(NC(=O)c3ccc(C)c(Nc4nccc(-c5ccc(F)cc5)n4)c3)c2)cn1

tested on: not listed separately; test: Volume of distribution at steady state in CD1 mouse at 0.4 mg/kg, iv administered as cassette dose measured upto 24 hrs by LC-MS/MS analysis; type: ADME, organism-based; settings: in vivo, read-out: Vdss; in short: as §3

Row | Vd [L/kg] | SMILES
28 | 6.7 | Cc1cn(-c2cc(NC(=O)c3ccc(C)c(Oc4cccc5ccncc45)c3)cc(N3CCN(C)CC3)c2)cn1
29 | 13.3 | Cc1cn(-c2cc(CN3CCC[C@H](N)C3)cc(NC(=O)c3ccc(C)c(Nc4nccc(-c5ccc(F)cc5)n4)c3)c2)cn1

tested on: not listed separately; test: Terminal half life in CD1 mouse at 0.4 mg/kg, iv administered as cassette dose measured upto 24 hrs by LC-MS/MS analysis; type: ADME, organism-based; settings: in vivo, read-out: beta t1/2 (converted); in short: as §3

Row | half-life [h] | SMILES
30 | 2.77 | Cc1cn(-c2cc(NC(=O)c3ccc(C)c(Oc4cccc5ccncc45)c3)cc(N3CCN(C)CC3)c2)cn1
31 | 10.8 | Cc1cn(-c2cc(CN3CCC[C@H](N)C3)cc(NC(=O)c3ccc(C)c(Nc4nccc(-c5ccc(F)cc5)n4)c3)c2)cn1

tested on: not listed separately; test: AUClast in CD1 mouse at 0.4 mg/kg, iv administered as cassette dose measured upto 24 hrs by LC-MS/MS analysis; type: ADME, organism-based; parameters: time < 24 hr, dose 0.4 mg/kg, route intravenous; settings: in vivo; in short: as §3

Row | AUC(0-t) at 24 h [ng·h/mL] | SMILES
32 | 128 | Cc1cn(-c2cc(NC(=O)c3ccc(C)c(Oc4cccc5ccncc45)c3)cc(N3CCN(C)CC3)c2)cn1
33 | 243 | Cc1cn(-c2cc(CN3CCC[C@H](N)C3)cc(NC(=O)c3ccc(C)c(Nc4nccc(-c5ccc(F)cc5)n4)c3)c2)cn1

tested on: not listed separately; test: AUCinfinity in CD1 mouse at 0.4 mg/kg, iv administered as cassette dose measured upto 24 hrs by LC-MS/MS analysis; type: ADME, organism-based; parameters: dose 0.4 mg/kg, route intravenous, time infinity; settings: in vivo; in short: as §3

Row | AUC(0-inf) [ng·h/mL] | SMILES
34 | 133 | Cc1cn(-c2cc(NC(=O)c3ccc(C)c(Oc4cccc5ccncc45)c3)cc(N3CCN(C)CC3)c2)cn1
35 | 297 | Cc1cn(-c2cc(CN3CCC[C@H](N)C3)cc(NC(=O)c3ccc(C)c(Nc4nccc(-c5ccc(F)cc5)n4)c3)c2)cn1

tested on: not listed separately; test: Mean residence time (0 to infinity) in CD1 mouse at 0.4 mg/kg, iv administered as cassette dose measured upto 24 hrs by LC-MS analysis; type: ADME, organism-based; settings: in vivo; in short: as §3

Row | MRT inf [h] | SMILES
36 | 2.3 | Cc1cn(-c2cc(NC(=O)c3ccc(C)c(Oc4cccc5ccncc45)c3)cc(N3CCN(C)CC3)c2)cn1
37 | 10.4 | Cc1cn(-c2cc(CN3CCC[C@H](N)C3)cc(NC(=O)c3ccc(C)c(Nc4nccc(-c5ccc(F)cc5)n4)c3)c2)cn1

tested on: PCSK9/LDLR (Homo sapiens), Q8NBP7+P01130 [D374Y]; test: Inhibition of PCSK9 D374Y mutant (unknown origin) and LDLR protein-protein interaction in human HepG2 cells assessed as increase in Bodipy FL-labelled LDL uptake preincubated for 16 hrs followed by Bodipy FL-labelled LDL addition and measured after 4 hrs by fluorescence assay; type: cell-based; settings: not given
In short: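 HepG2 cells seeded at 2 × 10^5 cells/mL and attached overnight, then incubated 16 h with PCSK9-D374Y (2 μg/mL) plus compound (0.1 or 1 µM). Medium replaced with 10 μg/mL Bodipy FL LDL for 4 h. Cells washed with warm PBS; fluorescence read at ex 485/em 530 nm. Mean ± S.D.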

Row | inhibition | SMILES
38 | Dose-dependent effect | Cc1cn(-c2cc(NC(=O)c3ccc(C)c(Oc4cccc5ccncc45)c3)cc(N3CCN(C)CC3)c2)cn1

target: PCSK9/LDLR (Homo sapiens) (UniProt Q8NBP7+P01130); test: Inhibition of recombinant human His-tagged PCSK9 interaction with recombinant LDLR AB domain (unknown origin) at higher concentration measured after 3 hrs by horseradish peroxidase-coupled TMB substrate based spectrophotometry relative to control; type: protein assay; settings: not given; in short: as §1

Row | Imax [%] | SMILES
39 | > 35 | Cc1cn(-c2cc(NC(=O)c3ccc(C)c(Oc4cccc5ccncc45)c3)cc(N3CCN(C)CC3)c2)cn1
